This passage reports IC50 results from ChEMBL document CHEMBL1124899 (J Med Chem, 1990).

Holding throughout (assay type): cell membranes, Membrane
The target of test [1] is D(1A) dopamine receptor (Rattus norvegicus, UniProt P18901). In words: Compound was evaluated for the inhibition of [3H]-SCH- 23390 binding to Dopamine receptor D1 of rat striatal membranes. The method in brief: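 Rat striatum homogenized in Tris-HCl pH 7.4, pellet washed twice at 20,000g and resuspended at 3.5 mg wet weight/mL in 50 mM Tris-HCl with 120 mM NaCl, 5 mM KCl, 2 mM CaCl2, 1 mM MgCl2. Triplicates, three separate days. IC50 by log-probit analysis.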
D(1A) dopamine receptor, sequence (P18901 whole entry): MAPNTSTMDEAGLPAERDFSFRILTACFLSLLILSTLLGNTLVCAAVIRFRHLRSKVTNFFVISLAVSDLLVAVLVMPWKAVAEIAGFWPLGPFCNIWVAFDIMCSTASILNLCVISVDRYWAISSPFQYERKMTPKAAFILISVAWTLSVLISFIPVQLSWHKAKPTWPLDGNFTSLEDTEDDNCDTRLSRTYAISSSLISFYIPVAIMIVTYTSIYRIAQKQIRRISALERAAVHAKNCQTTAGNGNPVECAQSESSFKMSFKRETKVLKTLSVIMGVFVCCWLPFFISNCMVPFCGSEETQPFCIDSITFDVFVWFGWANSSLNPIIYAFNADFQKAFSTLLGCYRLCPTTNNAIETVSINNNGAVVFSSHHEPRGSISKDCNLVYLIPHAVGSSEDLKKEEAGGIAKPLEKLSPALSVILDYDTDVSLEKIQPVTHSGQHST

Test [2] deals with T1, D(2) dopamine receptor (Rattus norvegicus, UniProt P61169). The test can be described thus: Compound was evaluated for the inhibition of [3H]spiperone binding to dopamine receptor D2 of rat striatal membranes. The method in brief: (§1)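 Rat striatal membranes were washed twice at 20,000g and suspended at 3.5 mg wet weight/mL in 50 mM Tris-HCl pH 7.4 with 120 mM NaCl, 5 mM KCl, 2 mM CaCl2, 1 mM MgCl2. Displacement of 0.1 nM [3H]spiperone (final) by 6-7 concentrations of test drug. Nonspecific binding defined with 1 μM (+)-butaclamol. Triplicates, repeated on three days. IC50 from log-probit plot.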
T1 sequence (P61169 whole entry): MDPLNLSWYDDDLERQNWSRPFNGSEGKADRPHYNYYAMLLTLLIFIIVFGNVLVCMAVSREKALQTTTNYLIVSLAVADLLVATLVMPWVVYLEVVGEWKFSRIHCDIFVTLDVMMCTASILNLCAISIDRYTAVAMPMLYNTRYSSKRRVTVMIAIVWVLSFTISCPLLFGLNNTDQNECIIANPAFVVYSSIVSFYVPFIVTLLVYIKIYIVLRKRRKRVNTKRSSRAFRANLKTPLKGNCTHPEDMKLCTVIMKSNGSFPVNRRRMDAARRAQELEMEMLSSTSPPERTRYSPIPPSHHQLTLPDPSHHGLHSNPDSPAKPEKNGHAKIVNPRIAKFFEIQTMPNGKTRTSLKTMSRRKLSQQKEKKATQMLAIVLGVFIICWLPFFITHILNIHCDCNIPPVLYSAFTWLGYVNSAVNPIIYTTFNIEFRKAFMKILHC

Test [3] has as its target T1, D(2) dopamine receptor. In words: Compound was evaluated for the inhibition of [3H]spiperone binding to Dopamine receptor D2 of rat striatal membranes. In a few lines:
as §1

With `CCCN(CCc1ccccc1)CCc1ccc(O)c(F)c1`, the IC50 (as a rule, the concentration that gives 50% inhibition) in test [1] was determined as 38 µM; in test [2], 0.58 µM. Consider `CCCN(CC)CCc1ccc(F)c(O)c1`, for which the IC50 in test [1] was 11.1 µM; in test [2], 1.97 µM. Compound `CCN(CCc1ccccc1)CCc1ccc(F)c(O)c1` gave an IC50 in test [1] of 8 µM. This counts as single-digit micromolar. In the case of `CCCN(CCC)CCc1ccc(F)c(O)c1`, the IC50 in test [1] is 11.4 µM; in test [2] it was 0.95 µM. Regarding `CCCN(CCc1ccccc1)CCc1ccc(F)c(O)c1`, the concentration for half-maximal inhibition (IC50) in test [1] was 10.9 µM; in test [2], 0.25 µM. Consider `NCCc1ccc(F)c(O)c1`, for which the 50% inhibitory concentration (IC50) in test [1] turned out to be 6.15 µM; in test [3] it was 4.64 µM.
